Reference: publication PMC12541583 (Acta Pharmaceutica Sinica. B, 2025)

Legend:
PARP1 [1] = target: PARP1 (Rattus norvegicus, UniProt P27008); assay: In vitro autoradiography of [18F]AZD9574 on rat brain sections; assay type: binding; details: blocker 10 μmol/L
MDR1 (P-gp) = MDR1 (P-gp) (Homo sapiens, UniProt P08183); assay: In vitro Pg-P efflux assay; assay type: in vitro ADME; details: not told
CYP1A2 = target: T1, CYP1A2 (Homo sapiens, UniProt P05177); assay: CYP interactions, CYP1A2; assay type: in vitro ADME
T1 sequence (P05177 1-516): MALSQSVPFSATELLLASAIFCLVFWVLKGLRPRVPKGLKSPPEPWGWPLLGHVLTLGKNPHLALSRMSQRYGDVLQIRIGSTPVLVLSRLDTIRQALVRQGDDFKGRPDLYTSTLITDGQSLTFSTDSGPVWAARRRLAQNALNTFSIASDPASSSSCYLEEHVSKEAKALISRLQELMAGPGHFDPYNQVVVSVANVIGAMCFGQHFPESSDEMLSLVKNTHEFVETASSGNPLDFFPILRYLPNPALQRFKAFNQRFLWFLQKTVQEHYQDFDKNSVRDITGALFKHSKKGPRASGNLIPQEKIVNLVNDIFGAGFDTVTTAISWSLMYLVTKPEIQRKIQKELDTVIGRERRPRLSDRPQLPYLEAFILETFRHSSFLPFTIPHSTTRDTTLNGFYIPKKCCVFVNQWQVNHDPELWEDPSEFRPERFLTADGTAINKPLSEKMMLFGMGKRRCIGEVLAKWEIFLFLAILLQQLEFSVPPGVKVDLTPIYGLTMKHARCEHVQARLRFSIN

CYP2D6 = CYP2D6 (Homo sapiens, UniProt P10635); assay: CYP interactions, CYP2D6; assay type: in vitro ADME
CYP2C19 = CYP2C19 (Homo sapiens, UniProt P33261); assay: CYP interactions, CYP2C19; assay type: in vitro ADME
CYP3A4 = CYP3A4 (Homo sapiens, UniProt P08684); assay: CYP interactions, CYP3A4; assay type: in vitro ADME
CYP2C9 = CYP2C9 (Homo sapiens, UniProt P11712); assay: CYP interactions, CYP2C9; assay type: in vitro ADME
CYP19A = target: T2, CYP19A (Homo sapiens, UniProt P11511); assay: CYP interactions, CYP19A; assay type: in vitro ADME
T2 sequence (P11511 1-503): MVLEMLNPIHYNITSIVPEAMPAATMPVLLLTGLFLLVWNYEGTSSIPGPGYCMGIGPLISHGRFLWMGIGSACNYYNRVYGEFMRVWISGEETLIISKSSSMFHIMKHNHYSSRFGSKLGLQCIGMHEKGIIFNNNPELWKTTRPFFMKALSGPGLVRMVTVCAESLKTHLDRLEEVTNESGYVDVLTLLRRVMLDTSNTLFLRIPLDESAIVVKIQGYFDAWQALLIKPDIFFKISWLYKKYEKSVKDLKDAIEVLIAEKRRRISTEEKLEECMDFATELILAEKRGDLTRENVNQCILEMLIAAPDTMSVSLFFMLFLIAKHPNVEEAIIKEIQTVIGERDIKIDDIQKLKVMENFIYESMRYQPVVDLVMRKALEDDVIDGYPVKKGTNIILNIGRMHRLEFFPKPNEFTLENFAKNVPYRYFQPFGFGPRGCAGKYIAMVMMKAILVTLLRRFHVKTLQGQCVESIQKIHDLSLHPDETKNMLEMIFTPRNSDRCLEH

[2] = target: human ether-a-go-go-related gene (hERG) channel (Homo sapiens, UniProt Q12809); assay: In vitro hERG channel safety
HepG2 cells = assay: CellTiter-Glo luminescent cell viability assay in HepG2 cells; assay type: cell-based; details: Homo sapiens, HepG2, read-out: HepG2 IC50
PARP1 [3] = assay: In vitro autoradiography of [18F]AZD9574 on NHP cerebellum brain sections; assay type: binding; details: blocker 10 μmol/L
Summary of the method: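 Rat and NHP brain sections were pre-incubated 10 min at ambient temperature in 50 mmol/L Tris–HCl with 0.1% BSA. They were then incubated 1 h with radioligand (~4 μCi/mL, ~4 nmol/L), with blockers at 10 μmol/L added beforehand. Sections were rinsed twice for 2 min in ice-cold buffer with ethanol, dipped in cold water, air-dried and exposed to imaging plates overnight. ROI radioactivity was taken as % of control; mean ± SD, n = 3.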

PARP1 [4] = target: PARP1 (Macaca mulatta, UniProt H9FQ77); assay: NHP PET imaging of [18F]AZD9574, baseline and blocking; assay type: in vivo, rhesus monkeys
Summary of the method: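 An iv bolus of tracer (4.05 ± 0.54 mCi) was followed by 90 min dynamic 3D PET acquisition in 36 frames. ROIs were drawn on co-registered T1-weighted MRI. Regional SUV time–activity curves were generated; baseline scans n = 2 animals.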

PC3 cell lines = assay: In vitro cellular uptake and blocking of [18F]AZD9574 in PC3 cells; assay type: cell-based; details: blocker 1 μmol/L
Summary of the method: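 PC3 cells were grown in F-12K with 10% FBS and 1% penicillin–streptomycin at 37 °C, 5% CO2, and seeded at 1×10^5 cells/well 24 h before use. After two PBS rinses, 1 μCi/well tracer plus blocking agent was added in serum-free medium for 60 min at 37 °C. Cells were rinsed twice with cold PBS, lysed in 0.1 mol/L NaOH and counted in a gamma counter.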

Chain of PARP1 (Rattus norvegicus, UniProt P27008) (P27008 whole entry): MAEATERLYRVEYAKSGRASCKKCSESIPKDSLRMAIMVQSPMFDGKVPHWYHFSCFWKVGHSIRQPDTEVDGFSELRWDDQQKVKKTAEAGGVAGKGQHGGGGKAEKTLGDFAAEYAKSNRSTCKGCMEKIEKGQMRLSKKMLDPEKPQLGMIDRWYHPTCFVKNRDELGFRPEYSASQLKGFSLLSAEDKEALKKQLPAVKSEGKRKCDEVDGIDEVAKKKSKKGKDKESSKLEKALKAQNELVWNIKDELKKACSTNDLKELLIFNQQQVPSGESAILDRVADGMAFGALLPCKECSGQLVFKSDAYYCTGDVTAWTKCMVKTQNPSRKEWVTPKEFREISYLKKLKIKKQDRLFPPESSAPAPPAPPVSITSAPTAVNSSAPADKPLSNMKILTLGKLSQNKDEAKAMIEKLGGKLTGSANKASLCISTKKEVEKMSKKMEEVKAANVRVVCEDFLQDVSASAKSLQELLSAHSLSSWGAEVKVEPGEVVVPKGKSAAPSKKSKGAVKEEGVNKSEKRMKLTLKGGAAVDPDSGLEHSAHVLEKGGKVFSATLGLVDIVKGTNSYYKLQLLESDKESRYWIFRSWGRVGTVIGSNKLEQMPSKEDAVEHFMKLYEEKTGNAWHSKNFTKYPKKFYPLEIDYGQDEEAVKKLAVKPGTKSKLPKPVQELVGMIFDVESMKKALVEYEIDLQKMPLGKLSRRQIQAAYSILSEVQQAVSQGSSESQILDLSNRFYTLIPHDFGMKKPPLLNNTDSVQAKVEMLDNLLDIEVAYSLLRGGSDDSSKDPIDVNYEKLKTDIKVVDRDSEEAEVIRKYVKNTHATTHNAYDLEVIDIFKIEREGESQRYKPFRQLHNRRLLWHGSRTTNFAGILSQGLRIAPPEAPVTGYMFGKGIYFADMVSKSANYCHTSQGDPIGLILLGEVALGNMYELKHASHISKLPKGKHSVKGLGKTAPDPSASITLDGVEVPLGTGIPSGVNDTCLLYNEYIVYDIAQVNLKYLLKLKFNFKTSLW
Chain of PARP1 (Macaca mulatta, UniProt H9FQ77) (H9FQ77 1-1014): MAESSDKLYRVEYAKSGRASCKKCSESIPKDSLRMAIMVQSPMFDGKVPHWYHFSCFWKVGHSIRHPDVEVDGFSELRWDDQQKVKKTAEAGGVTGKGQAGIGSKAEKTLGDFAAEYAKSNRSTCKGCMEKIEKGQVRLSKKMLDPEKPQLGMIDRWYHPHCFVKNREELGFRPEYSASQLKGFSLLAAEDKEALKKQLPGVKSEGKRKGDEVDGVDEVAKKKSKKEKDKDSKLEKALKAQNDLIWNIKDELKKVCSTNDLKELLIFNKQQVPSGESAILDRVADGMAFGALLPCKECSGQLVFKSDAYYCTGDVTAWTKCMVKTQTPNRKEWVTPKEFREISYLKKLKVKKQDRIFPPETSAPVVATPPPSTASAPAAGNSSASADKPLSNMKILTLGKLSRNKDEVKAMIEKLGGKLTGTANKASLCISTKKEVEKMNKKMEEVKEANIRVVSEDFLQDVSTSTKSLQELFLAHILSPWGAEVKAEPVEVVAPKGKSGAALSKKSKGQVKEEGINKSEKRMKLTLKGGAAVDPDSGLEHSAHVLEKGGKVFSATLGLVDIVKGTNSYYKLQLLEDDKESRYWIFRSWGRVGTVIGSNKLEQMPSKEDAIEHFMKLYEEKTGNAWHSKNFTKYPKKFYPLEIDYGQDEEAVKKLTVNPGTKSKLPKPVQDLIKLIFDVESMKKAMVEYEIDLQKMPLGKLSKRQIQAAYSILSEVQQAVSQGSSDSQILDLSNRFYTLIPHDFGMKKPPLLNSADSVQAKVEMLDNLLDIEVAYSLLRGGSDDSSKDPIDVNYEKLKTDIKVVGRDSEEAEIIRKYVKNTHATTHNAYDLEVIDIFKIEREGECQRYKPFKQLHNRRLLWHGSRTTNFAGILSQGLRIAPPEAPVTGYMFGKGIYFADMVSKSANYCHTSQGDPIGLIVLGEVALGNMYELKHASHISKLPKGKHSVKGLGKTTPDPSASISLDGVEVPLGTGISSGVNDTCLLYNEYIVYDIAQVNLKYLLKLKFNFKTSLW
Chain of CYP2C19 (P33261 whole entry, species assumed): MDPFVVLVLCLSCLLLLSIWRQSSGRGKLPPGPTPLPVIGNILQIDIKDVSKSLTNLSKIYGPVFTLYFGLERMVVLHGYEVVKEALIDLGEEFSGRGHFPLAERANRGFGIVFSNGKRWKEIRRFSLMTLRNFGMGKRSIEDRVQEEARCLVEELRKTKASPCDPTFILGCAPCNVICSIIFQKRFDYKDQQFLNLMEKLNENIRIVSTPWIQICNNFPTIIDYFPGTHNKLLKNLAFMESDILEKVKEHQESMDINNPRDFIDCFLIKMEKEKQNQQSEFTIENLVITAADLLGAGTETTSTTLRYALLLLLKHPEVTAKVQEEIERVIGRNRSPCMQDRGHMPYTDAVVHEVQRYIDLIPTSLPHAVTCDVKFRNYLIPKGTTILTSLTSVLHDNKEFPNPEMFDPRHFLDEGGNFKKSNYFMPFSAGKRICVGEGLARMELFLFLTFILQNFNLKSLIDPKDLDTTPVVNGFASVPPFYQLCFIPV
Chain of human ether-a-go-go-related gene (hERG) channel (Q12809 whole entry): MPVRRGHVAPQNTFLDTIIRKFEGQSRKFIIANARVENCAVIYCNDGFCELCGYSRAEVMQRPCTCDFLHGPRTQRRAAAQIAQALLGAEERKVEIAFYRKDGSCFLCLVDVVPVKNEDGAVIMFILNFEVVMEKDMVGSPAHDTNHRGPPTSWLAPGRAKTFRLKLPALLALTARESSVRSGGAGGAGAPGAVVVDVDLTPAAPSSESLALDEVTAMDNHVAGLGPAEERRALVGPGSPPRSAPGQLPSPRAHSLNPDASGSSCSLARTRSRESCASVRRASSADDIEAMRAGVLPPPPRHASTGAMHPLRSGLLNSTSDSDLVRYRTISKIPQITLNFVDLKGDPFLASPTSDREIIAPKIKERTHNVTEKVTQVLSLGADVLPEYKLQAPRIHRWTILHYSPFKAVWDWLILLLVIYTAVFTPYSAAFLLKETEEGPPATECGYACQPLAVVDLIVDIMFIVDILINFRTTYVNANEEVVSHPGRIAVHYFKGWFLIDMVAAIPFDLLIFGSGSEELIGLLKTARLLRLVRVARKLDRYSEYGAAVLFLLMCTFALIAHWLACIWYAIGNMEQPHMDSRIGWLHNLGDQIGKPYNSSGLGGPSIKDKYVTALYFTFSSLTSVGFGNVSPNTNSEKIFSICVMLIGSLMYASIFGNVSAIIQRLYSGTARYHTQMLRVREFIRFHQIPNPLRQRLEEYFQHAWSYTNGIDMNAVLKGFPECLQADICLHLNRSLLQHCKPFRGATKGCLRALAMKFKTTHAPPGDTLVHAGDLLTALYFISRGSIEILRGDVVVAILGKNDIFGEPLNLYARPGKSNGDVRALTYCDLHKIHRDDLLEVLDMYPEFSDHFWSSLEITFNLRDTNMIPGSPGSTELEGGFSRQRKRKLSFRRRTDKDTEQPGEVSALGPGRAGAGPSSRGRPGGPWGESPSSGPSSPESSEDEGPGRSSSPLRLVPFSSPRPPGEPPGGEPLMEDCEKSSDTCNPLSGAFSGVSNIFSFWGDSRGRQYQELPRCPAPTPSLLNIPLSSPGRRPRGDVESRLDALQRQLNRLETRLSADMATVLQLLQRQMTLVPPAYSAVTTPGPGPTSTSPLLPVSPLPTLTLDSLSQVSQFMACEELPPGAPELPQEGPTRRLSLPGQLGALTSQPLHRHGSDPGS
Chain of CYP2D6 (P10635 whole entry, species assumed): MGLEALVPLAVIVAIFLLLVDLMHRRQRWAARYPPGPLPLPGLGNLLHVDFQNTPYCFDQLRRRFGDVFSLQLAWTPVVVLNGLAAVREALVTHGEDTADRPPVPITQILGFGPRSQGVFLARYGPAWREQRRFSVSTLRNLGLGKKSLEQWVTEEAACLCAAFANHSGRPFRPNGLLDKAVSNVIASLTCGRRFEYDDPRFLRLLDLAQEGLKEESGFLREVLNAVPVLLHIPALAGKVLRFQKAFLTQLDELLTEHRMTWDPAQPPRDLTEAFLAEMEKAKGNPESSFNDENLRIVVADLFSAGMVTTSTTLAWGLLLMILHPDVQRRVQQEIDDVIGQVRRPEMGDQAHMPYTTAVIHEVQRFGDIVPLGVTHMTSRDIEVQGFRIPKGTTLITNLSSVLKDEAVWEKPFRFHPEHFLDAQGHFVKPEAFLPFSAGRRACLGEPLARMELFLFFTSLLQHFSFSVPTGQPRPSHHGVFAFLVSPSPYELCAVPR
Chain of CYP3A4 (P08684 whole entry, species assumed): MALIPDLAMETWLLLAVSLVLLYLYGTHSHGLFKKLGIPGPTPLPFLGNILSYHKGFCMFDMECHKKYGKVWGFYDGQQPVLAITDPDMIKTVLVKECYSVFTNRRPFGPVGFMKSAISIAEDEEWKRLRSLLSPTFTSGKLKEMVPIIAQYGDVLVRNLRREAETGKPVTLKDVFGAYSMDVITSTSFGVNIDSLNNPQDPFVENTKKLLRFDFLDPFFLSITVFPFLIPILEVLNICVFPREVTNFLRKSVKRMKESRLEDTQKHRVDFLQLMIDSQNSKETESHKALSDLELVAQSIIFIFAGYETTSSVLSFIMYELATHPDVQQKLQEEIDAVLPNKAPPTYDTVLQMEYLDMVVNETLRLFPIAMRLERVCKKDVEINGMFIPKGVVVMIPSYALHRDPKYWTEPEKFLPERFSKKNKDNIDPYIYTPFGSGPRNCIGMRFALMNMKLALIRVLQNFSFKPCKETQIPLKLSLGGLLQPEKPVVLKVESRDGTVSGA

C[C@]12CCCN1CC1=NNC(=O)c3cc(F)cc4[nH]c2c1c34 [pamiparib]
reduction of [18F]AZD9574 radioactivity accumulation in all brain regions (PARP1 [1]): greater than 85%

CNC(=O)c1ccc(N2CCN(Cc3ccc4nc(C)c(=O)[nH]c4c3F)CC2)c(F)n1 [compound 5, 6-fluoro-5-(4-((5-fluoro-2-methyl-3-oxo-3,4-dihydroquinoxalin-6-yl)methyl)piperazin-1-yl)-N-methylpicolinamide]
Papp A→B (MDR1 (P-gp)): 42.5 ×10⁻⁶ cm/s
IC50 (CYP1A2): > 5 µM
IC50 (CYP2D6): > 5 µM
IC50 (CYP2C19): > 5 µM
IC50 (CYP3A4): > 5 µM
IC50 (CYP2C9): > 5 µM
IC50 (CYP19A): > 5 µM
IC50 [2]: > 100 µM
IC50 (HepG2 cells): > 100 µM
effect on [18F]AZD9574 uptake in the cerebellum (PARP1 [3]): substantial uptake reduction
reduction of [18F]AZD9574 radioactivity accumulation in the cerebellum (area under curve 60-90 min) (PARP1 [4]; pretreatment 0.05 mg/kg): 37.7%
reduction of [18F]AZD9574 radioactivity accumulation in the cerebellum (area under curve 60-90 min) (PARP1 [4]; pretreatment 0.5 mg/kg): 63.4%

CNCc1ccc(-c2[nH]c3cc(F)cc4c3c2CCNC4=O)cc1 [rucaparib]
reduction of [18F]AZD9574 radioactivity accumulation in all brain regions (PARP1 [1]): greater than 85%

COC1CCN(C(=O)c2cc(Cc3n[nH]c(=O)c4ccccc34)ccc2F)CC1 [AZD2461]
reduction of [18F]AZD9574 radioactivity accumulation in all brain regions (PARP1 [1]): greater than 85%

O=C(c1cc(Cc2n[nH]c(=O)c3ccccc23)ccc1F)N1CCN(C(=O)C2CC2)CC1 [olaparib, reference compound]
effect on [18F]AZD9574 uptake (PC3 cell lines): significantly attenuated
effect on [18F]AZD9574 uptake in the cerebellum (PARP1 [3]): substantial uptake reduction

C[C@]1(c2nc3c(C(N)=O)cccc3[nH]2)CCCN1 [veliparib]
reduction of [18F]AZD9574 radioactivity accumulation in all brain regions (PARP1 [1]): greater than 85%
